In experiment [1] the test system is Mus musculus. Put plainly: Inhibition of 5'-TCTGACRTTCT-X-TCTTRCAGTCT-3'-induced IL12 production in C57BL/6 mouse at 10 mg/kg, sc. It counts as functional, organism-based. Details: dose 10 mg/kg. The gist of the method:
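C57BL/6 mice received antagonist or control 10 mg/kg sc, either with TLR9 agonist 0.25 mg/kg sc or up to 48 h before it. Serum IL-12 was measured 2 h after agonist. Two or three independent experiments; mean ± SEM, Student's t test versus PBS.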

The test system of experiment [2] is Mus musculus. Put plainly: Inhibition of 5'-TCTGACRTTCT-X-TCTTRCAGTCT-3'-induced IL10 production in C57BL/6 mouse treated 72 hrs before induction at 10 mg/kg, sc. To be noted: C57BL/6, sc, route subcutaneous. It counts as functional. Put shortly:
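Female C57BL/6 mice (n=3) received antagonist 10 mg/kg sc in the right flank. After 72 h, TLR9 agonist 0.25 mg/kg sc was given in the left flank. Serum was taken 2 h after agonist and cytokines/chemokines were measured by Luminex multiplex assay. Representative of at least three experiments.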

The structures appear in SMILES notation. Calls of active or inactive are those of the source. The calls are words filed in the database; no cut-off is given here.

As usually defined, the inhibition in vivo is how much of the control response was suppressed.

Regarding `CO[C@@H]1[C@H](OP(=O)(S)OC[C@H]2O[C@@H](n3ccc(N)nc3=O)C[C@@H]2OP(=O)(S)OC[C@H]2O[C@@H](n3ccc4c(=O)[nH]c(N)nc43)C[C@@H]2OP(=O)(S)OC[C@H]2O[C@@H](n3cc(C)c(=O)[nH]c3=O)C[C@@H]2OP(=O)(S)OC[C@H]2O[C@@H](n3cc(C)c(=O)[nH]c3=O)C[C@@H]2OP(=O)(S)OC[C@H]2O[C@@H](n3ccc(N)nc3=O)C[C@@H]2OP(=O)(S)OC[C@H]2O[C@@H](n3cc(C)c(=O)[nH]c3=O)C[C@@H]2OP(=O)(S)OC[C@H]2O[C@@H](n3ccc(N)nc3=O)C[C@@H]2OP(=O)(S)OC[C@H]2O[C@@H](n3cc(C)c(=O)[nH]c3=O)C[C@@H]2OP(=O)(S)OC[C@H]2O[C@@H](n3cnc4c(=O)[nH]c(N)nc43)C[C@@H]2OP(=O)(S)OC[C@H]2O[C@@H](n3cc(C)c(=O)[nH]c3=O)C[C@@H]2O)[C@@H](COP(=O)(S)O[C@H]2[C@@H](OC)[C@H](n3cnc4c(=O)[nH]c(N)nc43)O[C@@H]2COP(=O)(S)O[C@H]2C[C@H](n3cc(C)c(=O)[nH]c3=O)O[C@@H]2COP(=O)(S)O[C@H]2C[C@H](n3ccc(N)nc3=O)O[C@@H]2COP(=O)(S)O[C@H]2C[C@H](n3cc(C)c(=O)[nH]c3=O)O[C@@H]2COP(=O)(S)O[C@H]2C[C@H](n3cnc4c(N)ncnc43)O[C@@H]2COP(=O)(S)O[C@H]2C[C@H](n3cc(C)c(=O)[nH]c3=O)O[C@@H]2COP(=O)(S)O[C@@H]2C[C@@H](n3ccc(N)nc3=O)O[C@H]2CO)O[C@H]1n1cnc2c(N)ncnc21` (some centres not stated), the outcome with Mus musculus [1] was Active. In the experiment on Mus musculus [2], the inhibition in vivo at 10 mg/kg is ≥ 50%.

(Values after ChEMBL document CHEMBL1140884, “Oligodeoxyribonucleotide-based antagonists for Toll-like receptors 7 and 9” (2009).)
